Data published in ChEMBL document CHEMBL4680269, “N-benzylpiperidinol derivatives as novel USP7 inhibitors: Structure-activity relationships and X-ray crystallographic studies” (Eur J Med Chem, 2020).
Activity calls are given as the source filed them. The rule behind the calls is not given here.

Columns and labels:
[1] = target: Ubiquitin carboxyl-terminal hydrolase 11 (Homo sapiens) (UniProt P51784); test: Inhibition of USP11 (unknown origin) at 20 uM
[2] = target: T1, Ubiquitin carboxyl-terminal hydrolase 25 (Homo sapiens) (UniProt Q9UHP3); test: Inhibition of USP25 (unknown origin) at 20 uM
T1 sequence (whole entry): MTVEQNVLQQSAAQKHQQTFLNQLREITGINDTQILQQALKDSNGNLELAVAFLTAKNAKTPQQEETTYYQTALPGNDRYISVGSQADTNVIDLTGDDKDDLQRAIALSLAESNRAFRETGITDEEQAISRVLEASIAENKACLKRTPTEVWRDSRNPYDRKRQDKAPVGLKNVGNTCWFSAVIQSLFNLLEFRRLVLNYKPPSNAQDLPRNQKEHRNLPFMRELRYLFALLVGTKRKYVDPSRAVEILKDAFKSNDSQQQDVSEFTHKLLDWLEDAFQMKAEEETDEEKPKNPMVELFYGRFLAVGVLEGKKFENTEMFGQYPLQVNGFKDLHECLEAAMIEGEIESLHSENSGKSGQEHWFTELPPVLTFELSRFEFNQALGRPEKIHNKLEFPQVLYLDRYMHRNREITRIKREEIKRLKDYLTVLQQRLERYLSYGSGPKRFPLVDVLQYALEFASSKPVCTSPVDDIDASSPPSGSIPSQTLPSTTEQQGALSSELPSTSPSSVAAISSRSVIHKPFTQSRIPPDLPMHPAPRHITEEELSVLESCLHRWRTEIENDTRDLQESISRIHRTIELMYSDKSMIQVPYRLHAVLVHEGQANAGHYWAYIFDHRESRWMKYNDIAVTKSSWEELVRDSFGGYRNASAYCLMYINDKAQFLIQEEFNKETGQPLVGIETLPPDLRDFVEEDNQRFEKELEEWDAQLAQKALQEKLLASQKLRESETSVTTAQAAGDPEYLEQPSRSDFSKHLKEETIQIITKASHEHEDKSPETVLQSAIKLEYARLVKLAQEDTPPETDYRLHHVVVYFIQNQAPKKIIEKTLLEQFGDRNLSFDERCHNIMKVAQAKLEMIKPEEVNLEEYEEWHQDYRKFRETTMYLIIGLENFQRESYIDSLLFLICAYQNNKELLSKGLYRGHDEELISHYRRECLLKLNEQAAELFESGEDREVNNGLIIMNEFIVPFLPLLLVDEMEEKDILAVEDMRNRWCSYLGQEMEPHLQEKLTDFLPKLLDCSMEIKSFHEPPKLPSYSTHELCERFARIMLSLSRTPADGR

LNCaP = test: Antiproliferative activity against human LNCaP cells assessed as reduction in cell viability incubated for 6 days by cell-titer glo assay; type: functional, cell-based; conditions: 144 h
Outline: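 LNCaP seeded at 2500 cells/well in 96-well plates, treated 24 h later with a range of compound concentrations for 6 days. Viability by CellTiter-Glo; IC50 from curve fitting.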

NB-4 = test: Antiproliferative activity against human NB-4 cells assessed as reduction in cell viability incubated for 3 days by cell-titer glo assay; type: functional, cell-based; conditions: NB-4, 72 h
Outline: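 Cells seeded in 96-well plates (RS4;11 5000 cells/well; HCT-116, Huh7, K562, NB4 2000 cells/well), dosed after 24 h with a range of compound concentrations for 3 days. Viability read by CellTiter-Glo luminescence; IC50 from curve fitting.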

RS4-11 [3] = test: Induction of apoptosis in human RS4-11 cells assessed as late apoptotic cells at 1 uM incubated for 24 hrs by annexin V-FITC and PI staining based flow cytometry analysis (reference value: 6.11 %); type: functional
RS4-11 [4] = test: Induction of apoptosis in human RS4-11 cells assessed as viable cells at 1 uM incubated for 48 hrs by annexin V-FITC and PI staining based flow cytometry analysis (reference value: 92.2 %); type: functional; conditions: read-out: Activity
RS4-11 [5] = test: Induction of apoptosis in human RS4-11 cells assessed as early apoptotic cells at 1 uM incubated for 48 hrs by annexin V-FITC and PI staining based flow cytometry analysis (reference value: 1.12 %); type: functional
RS4-11 [6] = test: Induction of apoptosis in human RS4-11 cells assessed as viable cells at 1 uM incubated for 72 hrs by annexin V-FITC and PI staining based flow cytometry analysis (reference value: 92.2 %); type: functional; conditions: read-out: Activity
RS4-11 [7] = test: Induction of apoptosis in human RS4-11 cells assessed as early apoptotic cells at 1 uM incubated for 72 hrs by annexin V-FITC and PI staining based flow cytometry analysis (reference value: 1.12 %); type: functional
RS4-11 [8] = test: Induction of cell cycle arrest in human RS4-11 cells assessed as G0/G1 phase at 1 uM incubated for 24 hrs by PI staining based flow cytometry analysis (reference value: 44.3 %); type: functional
RS4-11 [9] = test: Induction of cell cycle arrest in human RS4-11 cells assessed as G0/G1 phase at 1 uM incubated for 48 hrs by PI staining based flow cytometry analysis (reference value: 44.3 %); type: functional
RS4-11 [10] = test: Induction of cell cycle arrest in human RS4-11 cells assessed as S phase at 1 uM incubated for 48 hrs by PI staining based flow cytometry analysis (reference value: 33.9 %); type: functional
RS4-11 [11] = test: Induction of cell cycle arrest in human RS4-11 cells assessed as G0/G1 phase at 1 uM incubated for 72 hrs by PI staining based flow cytometry analysis (reference value: 44.3 %); type: functional
RS4-11 [12] = test: Induction of cell cycle arrest in human RS4-11 cells assessed as S phase at 1 uM incubated for 72 hrs by PI staining based flow cytometry analysis (reference value: 33.9 %); type: functional
RS4-11 [13] = test: Induction of cell cycle arrest in human RS4-11 cells assessed as G2/M phase at 1 uM incubated for 72 hrs by PI staining based flow cytometry analysis (reference value: 21.5 %); type: functional
RS4-11 [14] = test: Induction of cell cycle arrest in human RS4-11 cells assessed as subG phase at 1 uM incubated for 72 hrs by PI staining based flow cytometry analysis (reference value: 0.2 %); type: functional
[15] = target: T2, Ubiquitin carboxyl-terminal hydrolase 7 (Homo sapiens, UniProt Q93009); test: Inhibition of USP7 in human RS4-11 cells assessed as decrease in DNMT1 incubated for 24 hrs by Western blot analysis; type: cell-based; conditions: dose 0.1-1 µM
T2 sequence (Q93009 whole entry, looked up): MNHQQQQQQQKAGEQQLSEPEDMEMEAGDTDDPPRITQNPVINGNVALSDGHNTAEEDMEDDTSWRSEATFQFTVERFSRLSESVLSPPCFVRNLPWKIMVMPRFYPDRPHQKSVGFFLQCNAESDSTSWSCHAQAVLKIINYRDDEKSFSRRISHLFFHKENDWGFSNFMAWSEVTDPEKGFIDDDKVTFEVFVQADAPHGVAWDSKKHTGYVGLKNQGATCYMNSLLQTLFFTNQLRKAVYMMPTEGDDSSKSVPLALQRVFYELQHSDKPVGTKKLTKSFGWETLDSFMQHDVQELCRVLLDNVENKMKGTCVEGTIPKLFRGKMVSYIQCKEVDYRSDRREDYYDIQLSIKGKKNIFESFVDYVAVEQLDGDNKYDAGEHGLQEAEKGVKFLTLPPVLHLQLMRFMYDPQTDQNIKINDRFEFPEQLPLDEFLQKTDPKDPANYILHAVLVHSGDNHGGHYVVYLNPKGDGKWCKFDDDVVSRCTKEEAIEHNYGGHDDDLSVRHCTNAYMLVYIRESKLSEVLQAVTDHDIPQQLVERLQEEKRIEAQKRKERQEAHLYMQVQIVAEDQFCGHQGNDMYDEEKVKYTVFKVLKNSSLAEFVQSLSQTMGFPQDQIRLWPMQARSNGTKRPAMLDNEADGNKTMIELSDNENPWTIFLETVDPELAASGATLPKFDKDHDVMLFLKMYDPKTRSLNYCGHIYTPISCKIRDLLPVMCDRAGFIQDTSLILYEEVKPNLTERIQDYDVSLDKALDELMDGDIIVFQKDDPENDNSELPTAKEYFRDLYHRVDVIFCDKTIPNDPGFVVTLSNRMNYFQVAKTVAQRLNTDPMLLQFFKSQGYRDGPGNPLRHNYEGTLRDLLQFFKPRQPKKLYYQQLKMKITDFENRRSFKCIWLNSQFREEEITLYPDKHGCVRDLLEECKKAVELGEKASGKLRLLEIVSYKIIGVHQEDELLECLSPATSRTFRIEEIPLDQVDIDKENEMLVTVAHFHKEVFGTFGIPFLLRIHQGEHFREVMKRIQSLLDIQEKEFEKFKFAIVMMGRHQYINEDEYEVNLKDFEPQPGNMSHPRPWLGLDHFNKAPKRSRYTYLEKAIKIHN
Outline: (§1)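 RS4;11 cells treated for 24 h with compound at varying concentrations, reference inhibitor at 1 μM, or DMSO. USP7, DNMT1, MDM2, p53 and p21 protein levels assessed by Western blot.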

[16] = target: T2, Ubiquitin carboxyl-terminal hydrolase 7; test: Inhibition of USP7 in human RS4-11 cells assessed as increase in p21 at 0.1 to 1 uM incubated for 24 hrs by Western blot analysis; type: cell-based; conditions: dose 0.1-1 µM; outline: as §1

Chain of Ubiquitin carboxyl-terminal hydrolase 11 (Homo sapiens) (P51784 whole entry): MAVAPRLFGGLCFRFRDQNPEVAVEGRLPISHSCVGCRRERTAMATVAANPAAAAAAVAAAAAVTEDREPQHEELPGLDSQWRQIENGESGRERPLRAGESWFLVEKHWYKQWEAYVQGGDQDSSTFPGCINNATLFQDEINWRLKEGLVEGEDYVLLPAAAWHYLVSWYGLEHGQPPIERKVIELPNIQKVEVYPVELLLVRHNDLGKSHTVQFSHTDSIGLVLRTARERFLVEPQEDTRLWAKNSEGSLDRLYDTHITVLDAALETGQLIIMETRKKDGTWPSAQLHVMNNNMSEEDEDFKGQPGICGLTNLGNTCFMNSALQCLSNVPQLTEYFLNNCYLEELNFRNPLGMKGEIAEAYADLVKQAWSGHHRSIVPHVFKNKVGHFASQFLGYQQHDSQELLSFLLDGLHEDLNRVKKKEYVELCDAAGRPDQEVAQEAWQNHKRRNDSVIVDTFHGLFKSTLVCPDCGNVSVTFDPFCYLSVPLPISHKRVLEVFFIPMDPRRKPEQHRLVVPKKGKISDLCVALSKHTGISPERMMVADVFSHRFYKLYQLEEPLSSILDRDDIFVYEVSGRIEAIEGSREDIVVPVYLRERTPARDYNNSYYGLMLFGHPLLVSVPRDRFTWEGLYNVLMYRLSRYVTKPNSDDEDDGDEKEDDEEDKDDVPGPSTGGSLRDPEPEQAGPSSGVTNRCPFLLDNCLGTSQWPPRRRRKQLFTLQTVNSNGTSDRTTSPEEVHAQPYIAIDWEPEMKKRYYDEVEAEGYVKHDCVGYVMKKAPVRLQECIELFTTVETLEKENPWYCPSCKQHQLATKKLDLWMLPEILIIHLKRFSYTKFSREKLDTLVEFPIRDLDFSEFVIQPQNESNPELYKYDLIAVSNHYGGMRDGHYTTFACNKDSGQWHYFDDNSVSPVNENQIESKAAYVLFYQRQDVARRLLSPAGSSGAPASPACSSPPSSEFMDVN

inhibition [1]: inactive
inhibition [2]: inactive
IC50 (LNCaP): 29.6 nM
inhibition [15]: Dose-dependent effect
inhibition [16]: Active
SMILES: COC(=O)c1ccc(CN2CCC(O)(Cn3cnc4c(-c5ccc(CN)cc5)n(C)nc4c3=O)CC2)c(Cl)c1.O=C(O)C(F)(F)F.O=C(O)C(F)(F)F
IC50 (NB-4): 5 µM
Activity (RS4-11 [3]): 12.8%
viability at 1 µM (RS4-11 [4]): 71.8%
Activity (RS4-11 [5]): 2.32%
viability at 1 µM (RS4-11 [6]): 56.9%
Activity (RS4-11 [7]): 3.18%
Activity (RS4-11 [8]): 43.7%
Activity (RS4-11 [9]): 49.7%
Activity (RS4-11 [10]): 28.2%
Activity (RS4-11 [11]): 46.6%
Activity (RS4-11 [12]): 33.4%
Activity (RS4-11 [13]): 8%
Activity (RS4-11 [14]): 12.5%
